ChEMBL document CHEMBL4118027, “Preussilides A-F, Bicyclic Polyketides from the Endophytic Fungus Preussia similis with Antiproliferative Activity” (J Nat Prod, 2017)
Values after ≈ are worked out from the molar mass of the structure shown. Active and inactive are the calls of the source. No cut-off for these calls is given here.

How the values were obtained:
L929 [1] = assay: Cytotoxicity against mouse L929 cells assessed as reduction in cell viability after 5 days by MTT assay; format: functional, cell-based; conditions: L929, 120 h
How it was run: (§1)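 MTT viability assay run over 5 days on a panel of eight lines (L929, KB3.1, A431, A549, SKOV-3, PC-3, MCF-7, U2OS). IC50 values were derived.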

KB 3-1 = assay: Cytotoxicity against human KB3-1 cells assessed as reduction in cell viability after 5 days by MTT assay; format: functional, cell-based; conditions: KB 3-1, 120 h; how it was run: as §1
A-431 = assay: Cytotoxicity against human A431 cells assessed as reduction in cell viability after 5 days by MTT assay; format: functional, cell-based; conditions: A-431, 120 h; how it was run: as §1
A549 = assay: Cytotoxicity against human A549 cells assessed as reduction in cell viability after 5 days by MTT assay; format: functional, cell-based; conditions: A549, 120 h; how it was run: as §1
SK-OV-3 = assay: Cytotoxicity against human SKOV3 cells assessed as reduction in cell viability after 5 days by MTT assay; format: functional, cell-based; conditions: SK-OV-3, 120 h; how it was run: as §1
PC-3 = assay: Cytotoxicity against human PC3 cells assessed as reduction in cell viability after 5 days by MTT assay; format: functional, cell-based; conditions: PC-3, 120 h; how it was run: as §1
MCF7 = assay: Cytotoxicity against human MCF7 cells assessed as reduction in cell viability after 5 days by MTT assay; format: functional, cell-based; conditions: MCF7, 120 h; how it was run: as §1
U2OS [2] = assay: Cytotoxicity against human U2OS cells assessed as reduction in cell viability after 5 days by MTT assay; format: functional, cell-based; conditions: 120 h; how it was run: as §1
Aspergillus fumigatus = assay: Antifungal activity against Aspergillus fumigatus DSM 819 by serial dilution method; format: functional
Micrococcus luteus = assay: Antibacterial activity against Micrococcus luteus DSM 1790 by serial dilution method; format: functional, organism-based
Bacillus subtilis = assay: Antibacterial activity against Bacillus subtilis DSM 10 by serial dilution method; format: functional, organism-based
[3] = test system: Mycolicibacterium smegmatis; assay: Antibacterial activity against Mycobacterium smegmatis ATCC 700084 by serial dilution method; format: functional, organism-based
Escherichia coli = assay: Antibacterial activity against Escherichia coli DSM 498 by serial dilution method; format: functional, organism-based
Pseudomonas aeruginosa = assay: Antibacterial activity against Pseudomonas aeruginosa PA14 by serial dilution method; format: functional, organism-based
[4] = test system: Chromobacterium violaceum; assay: Antibacterial activity against Chromobacterium violaceum DSM 30191 by serial dilution method; format: functional, organism-based
Candida albicans = assay: Antifungal activity against Candida albicans DSM 1665 by serial dilution method; format: functional, organism-based
Rhodotorula glutinis = assay: Antifungal activity against Rhodotorula glutinis DSM 10134 by serial dilution method; format: functional, organism-based
Wickerhamomyces anomalus = assay: Antifungal activity against Pichia anomala DSM 6766 by serial dilution method; format: functional, organism-based
[5] = test system: Schizosaccharomyces pombe; assay: Antifungal activity against Schizosaccharomyces pombe DSM 70572 by serial dilution method; format: functional, organism-based
Yamadazyma tenuis = assay: Antifungal activity against Candida tenuis MUCL 29892 by serial dilution method; format: functional, organism-based
Mucor hiemalis = assay: Antifungal activity against Mucor hiemalis DSM 2656 by serial dilution method; format: functional, organism-based
Caenorhabditis elegans = assay: Nematicidal activity against Caenorhabditis elegans up to 100 ug/ml; format: functional, organism-based
Lepidium sativum = assay: Phytotoxicity against Lepidium sativum assessed as inhibition of seedling germination at 100 ug/disk; format: functional, organism-based
L929 [6] = assay: Induction of nuclear fragmentation in mouse L929 cells at cytotoxic IC50 by DAPI staining based microscopic method; format: functional, cell-based
U2OS [7] = assay: Induction of morphological changes in human U2OS cells assessed as multipolar and duplicated spindle formation at 0.25 to 5 ug/ml after 24 hrs by DAPI staining based immunofluorescence microscopic method; format: functional, cell-based
How it was run: (§2)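 U2OS in DMEM (4.5 g/L glucose, 10% FBS), 37 °C, 7% CO2, seeded 3 × 10^4/well on fibronectin-coated coverslips and adhered 16 h. Treated 24 h at 0.25, 0.5, 2.5, 5 or 10 μg/mL (diluted from 1 mg/mL DMSO stock), DMSO control. Fixed in 4% PFA/PBS 20 min; anti-α-tubulin (DM1A), phalloidin-Alexa 488 and DNA stain; immunofluorescence imaging.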

U2OS [8] = assay: Induction of morphological changes in human U2OS cells assessed as aberrantly sized cells with abnormal small nuclei formation at 0.25 to 5 ug/ml after 24 hrs by DAPI staining based immunofluorescence microscopic method; format: functional, cell-based; how it was run: as §2
U2OS [9] = assay: Induction of nuclear fragmentation in human U2OS cells at 0.25 to 5 ug/ml after 24 hrs by DAPI staining based immunofluorescence microscopic method; format: functional, cell-based
U2OS [10] = assay: Cell cycle arrest in human U2OS cells assessed as small cells with reduced nuclear size at 5 ug/ml after 18 hrs by propidium iodide staining based flow cytometry (reference value: 0.19%); format: functional; design: scale not given: the % may be the effect or the level left
How it was run: (§3)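 U2OS were seeded at 7 × 10^5/well in six-well plates and exposed to 5 or 10 μg/mL for 18 h after spreading, with untreated and DMSO mock controls. Cells were trypsinized, fixed in 2% PFA/PBS, then in ice-cold methanol 30 min. Staining: anti-tubulin/anti-lamin antibodies plus RNase A and propidium iodide. Flow cytometry assigned G1, S, G2-M and sub-G1 by DNA content.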

U2OS [11] = assay: Cell cycle arrest in human U2OS cells assessed as small cells with reduced nuclear size at 10 ug/ml after 18 hrs by propidium iodide staining based flow cytometry (reference value: 0.19%); format: functional; design: scale not given: the % may be the effect or the level left; how it was run: as §3
U2OS [12] = assay: Cell cycle arrest in human U2OS cells assessed as accumulation at G1 phase at 5 ug/ml after 18 hrs by propidium iodide staining based flow cytometry (reference value: 50.1%); format: functional; how it was run: as §3
U2OS [13] = assay: Cell cycle arrest in human U2OS cells assessed as accumulation at sub-G1 phase at 5 ug/ml after 18 hrs by propidium iodide staining based flow cytometry (reference value: 0.19%); format: functional; how it was run: as §3
U2OS [14] = assay: Cell cycle arrest in human U2OS cells assessed as accumulation at G2/M phase at 5 ug/ml after 18 hrs by propidium iodide staining based flow cytometry (reference value: 24.3%); format: functional; how it was run: as §3
U2OS [15] = assay: Cell cycle arrest in human U2OS cells assessed as accumulation at sub-G1 phase at 10 ug/ml after 18 hrs by propidium iodide staining based flow cytometry (reference value: 0.19%); format: functional; how it was run: as §3
U2OS [16] = assay: Cell cycle arrest in human U2OS cells assessed as accumulation at G2/M phase at 10 ug/ml after 18 hrs by propidium iodide staining based flow cytometry (reference value: 24.3%); format: functional; how it was run: as §3
U2OS [17] = assay: Induction of apoptosis in human U2OS cells assessed as lamin fragmentation up to 10 ug/ml after 18 hrs by flow cytometry; format: functional, cell-based; how it was run: as §3
U2OS [18] = assay: Induction of apoptosis in human U2OS cells assessed as tubulin fragmentation up to 10 ug/ml after 18 hrs by flow cytometry; format: functional, cell-based; how it was run: as §3
U2OS [19] = assay: Induction of morphological changes in human U2OS cells at 0.25 to 5 ug/ml after 24 hrs by DAPI staining based immunofluorescence microscopic method
U2OS [20] = assay: Induction of apoptosis in human U2OS cells assessed as caspase-3/7 cleavage at 10 ug/ml after 18 hrs by caspase-3/7 green reagent based flow cytometry (reference value: 8.04%)

In the case of CC(=O)CC1=C(C)C=C2C[C@@H](C)C(=O)[C@@H](C)[C@@H]2[C@H]1/C=C(C)/C=C(C)/C=C/C(=O)O, the IC50 (L929 [1]) is reported as 9.1 µM, the IC50 (KB 3-1) is reported as 2.5 µM and the IC50 (A-431) is reported as 10.1 µM. It also gave an IC50 (A549) of 22.9 µM, an IC50 (SK-OV-3) of 15.6 µM and an IC50 (PC-3) of 18.4 µM. The IC50 (MCF7) was 7.3 µM, the IC50 (U2OS [2]) was 6.8 µM and the MIC (Aspergillus fumigatus) was 8.3 µg/mL (≈ 20.9 µM). The Activity (Micrococcus luteus) was “inactive”, the Activity (Bacillus subtilis) was “inactive” and the Activity [3] was “inactive”. The Activity (Escherichia coli) was “inactive”, the Activity (Pseudomonas aeruginosa) was “inactive” and the Activity [4] was “inactive”. For the same molecule, the Activity (Candida albicans) was “inactive”, the Activity (Rhodotorula glutinis) was “inactive” and the Activity (Wickerhamomyces anomalus) was “inactive”. The Activity [5] was “inactive”, the Activity (Yamadazyma tenuis) was “inactive” and the Activity (Mucor hiemalis) was “inactive”. The Activity (Caenorhabditis elegans) was “inactive”, the Activity (Lepidium sativum) was “inactive” and the Activity (L929 [6]) was “Active”. For the same molecule, the Activity (U2OS [7]) was “Active”, the Activity (U2OS [8]) was “Active” and the Activity (U2OS [9]) was “Active”. For the same molecule, the Activity (U2OS [10]) was 1.96%, the Activity (U2OS [11]) was 25.5% and the Activity (U2OS [12]) was 56.3%. For the same molecule, the Activity (U2OS [13]) was 1.14%, the Activity (U2OS [14]) was 19.1% and the Activity (U2OS [15]) was 21.9%. The Activity (U2OS [16]) was 10.8%, the Activity (U2OS [17]) was “Active” and the Activity (U2OS [18]) was “Active”. The Activity (U2OS [19]) was “Active” and the Activity (U2OS [20]) was 5.72%.
